This is an account of results in paper PMC3579768 (Biochemistry, 2012).

Data set [1] is described as follows: Sedimentation velocity analytical ultracentrifugation. The format is physicochemical. To be noted: for sedimentation coefficient (s20,w), DCDT+ analysis: 20 °C. The essentials:
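An-50 Ti rotor, double-sector charcoal-epon cells, interference or absorbance optics. 400 μL peptide sample against buffer reference, prepared just before the run, pH set with 1 N HCl. Buffers: 10 mM sodium phosphate (pH 7, 6, 4, 2; NaCl 50, 150, 500 mM) and 20 mM Tris-HCl or HEPES pH 7, ± 50 mM MgCl2/CaCl2. Fitting used c(s) Lamm and g(s*) from 22–26 scans, with modelled monomer/dimer/tetramer S-values.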

The next data set can be described thus: NMR relaxation. The format is physicochemical. To be noted: 90:10 H2O/D2O.
Data set [2] is described as follows: Sedimentation equilibrium analytical ultracentrifugation. It counts as physicochemical. In a few lines: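 Absorbance optics at 280 nm, 20 °C, An-50 Ti rotor. Samples were 400 μL of the oxidized peptide in 10 mM sodium phosphate, pH set with 1 N HCl: pH 8 (183, 230, 283 μM), pH 7 (165–288 μM), pH 6 (210, 330 μM), pH 4 (236, 288 μM), pH 2 (189, 238, 293 μM). Buffer viscosity, density and partial specific volume were computed for 20 °C.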

The next data set concerns HD5ox. To be noted: SPR, pH 7.4, 150 mM NaCl; cited from earlier work. (SPR reads the build-up and loss of mass on a sensor chip optically.)
The data set “AUC” concerns the molecule itself. The experiment in a line: AUC.

Bridge positions count the residues as written; N and C are the ends. Ends that are not written are not given here.

For the molecule “Human defensin 5 (ATCYCRTGRCATRESLSGVCEISGRLYRLCCR; disulfide 10-30, 5-20, 3-31; also: 15N or 13C,15N labelled in NMR samples) [HD5ox]”, the “effect of Mg(II) and Ca(II) on the sedimentation coefficient” value in data set [1] (50 mM MgCl2 or CaCl2 in 20 mM Tris-HCl or HEPES buffer, pH 7.0) was “negligible impact”. Besides, in data set [1] (Equation 2, ssphere/s20,w, all buffers), the “minimum frictional ratio (f/f0)” value was ~ 1.2. Besides, the “oligomeric form from comparison of experimental and calculated S-values” in data set [1] (aqueous buffer at neutral pH, concentrations ≥30 μM) is recorded as “tetrameric”. Besides, the “sedimentation coefficient (s20,w), DCDT+ analysis” value is 1.0 S in data set [1] (pH 2.0, 10 mM sodium phosphate buffer, 194 μM); 1.2 S in data set [1] (pH 4.0, 10 mM sodium phosphate buffer, 131 μM); 1.6 S in data set [1] (pH 6.0, 10 mM sodium phosphate buffer, 161 μM); 1.8 S in data set [1] (pH 7.0, 10 mM sodium phosphate buffer). In addition, the “effect of NaCl on the sedimentation coefficient” value in data set [1] (up to 500 mM NaCl, pH 7, 10 mM sodium phosphate buffer) is reported as “no effect”. Further, the “molecular weight estimated from TRACT Tc” value in “NMR relaxation” (340 μM 13C,15N-HD5ox, pH 4) is reported as “ca. 6.8 kDa”. Moreover, in the data set “NMR relaxation” (340 μM 13C,15N-HD5ox, pH 4 (TFA)), the “rotational correlation time Tc, [15N,1H]-TRACT method” value was “ca. 4.1 ns”. The “oligomerization state under the NMR sample conditions” value in “NMR relaxation” (340 μM, pH 4, unbuffered) is given as “dimer”. The “best-fit molecular weight by sedimentation equilibrium” value in data set [2] (pH 2.0, 10 mM sodium phosphate buffer, 189-293 μM, 20 °C) is listed as 7,079 Da. Also, the “oligomeric molecular weight to which the sedimentation equilibrium fit converged” value in data set [2] (pH 4.0, 6.0 and 8.0, 10 mM sodium phosphate buffer) is reported as “tetrameric”. The “HD5ox concentration above which evidence for higher-order oligomers was reported” value in the data set on HD5ox was over 8 µM.
ATCYCRTGRCATRESLSGVCEISGRLYRLCCR (peptide, UniProt Q01523 63-94, looked up, disulfide 10-30, 5-20, 3-31; also: 15N or 13C,15N labelled in NMR samples) [Human defensin 5, oxidized form (HD5ox)]: in “AUC”, the Kd (commonly the constant that tells how readily two partners part at equilibrium) is under 30 µM and the stoichiometry N – broadly, a count of units in the complex or per binding partner – was 4.
